PMC10496428 (ACS Infectious Diseases, 2023)

Assays:
[1] = tested on: P. falciparum Nluc trophozoite-stage parasites; assay: Protein secretion and export; format: cell-based, Plasmodium falciparum; settings: 5 h treatment; brefeldin A 5 μg/mL, torin 2 10 nM, M-797 4.8 μM, OGHL250 3.1 μM, WEHI-518 200 nM, C3 1.2 μM, KDU731 300 nM
In short: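 Nluc-exporting P. falciparum, synchronized with 5% sorbitol and Percoll, grown in human RBCs at 37 °C under 1% O2/5% CO2; trophozoites at 20–24 hpi treated 5 h with test compound (0.1% DMSO vehicle). Cells differentially lysed to release RBC only, RBC plus PV, or all compartments, and Nluc signal measured in each fraction. Three biological replicates of three technical replicates.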

[2] = tested on: P. falciparum Hyp1-Nluc late schizonts; assay: 4 h egress assay; format: cell-based, Plasmodium falciparum; settings: for 4-Hour Egress EC50: dilution series, DNI = did not inhibit
In short: (§1)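 Hyp1-Nluc 3D7 parasites were sorbitol-synchronised, grown to late schizonts and isolated on a 67% Percoll gradient. They were given a 4 h window to egress and invade RBCs in test compound, either at 10× growth EC50 or as a dilution series. Egress was read as Nluc in harvested medium with NanoGlo substrate. Background controls were subtracted from egress and invasion values, then normalised to 0.1% DMSO. Three biological replicates were run, with SD.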

[3] = tested on: P. falciparum Hyp1-Nluc parasites; assay: 4 h invasion / early ring-stage development assay; format: cell-based, Plasmodium falciparum; settings: 4 h treatment at 10× EC50 for growth; for Invasion / early ring-stage development normalized to 0.1% DMSO: then 24 h growth without compound
In short: as §1

[4] = tested on: Nluc; assay: Nluc counter screen on parasite lysates; format: biochemical; settings: 10x EC50 of growth, 10 min at 37 °C
In short: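 Hyp1-Nluc schizonts at 1% haematocrit and 1–2% parasitaemia were lysed in 1x NanoGlo buffer. Lysates were added to test compound and incubated 10 min at 37 °C. Nluc activity was read by furimazine bioluminescence and normalised to 0.1% DMSO.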

[5] = tested on: P. falciparum purified merozoites (Nluc parasites); assay: Invasion inhibition assay with purified merozoites; format: cell-based, Plasmodium falciparum; settings: heparin 100 μg/mL, C1 4 μM, chloroquine 75 nM
In short: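 Purified Nluc merozoites were exposed to test compound for 30 min. Compound was then removed and newly invaded parasites grown for 24 h before Nluc quantification. Controls were heparin (100 μg/mL), C1 (4 μM) and chloroquine (75 nM). Values are relative to DMSO, with three biological replicates.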

[6] = tested on: MMV390048 resistant Dd2 with S743T mutation in PI4KIIIB; assay: 72 h growth assay, [3H]-hypoxanthine incorporation; format: cell-based, Plasmodium falciparum; settings: 3H-hypoxanthine incorporation assay
In short: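 This was a modified [3H]-hypoxanthine incorporation assay over 72 h. It compared parental Dd2 with an MMV390048-resistant Dd2 line carrying PI4KIIIB S743T.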

COc1cc(C(=O)N(C)C)ccc1-c1cc2nccc(-c3ccc4ccncc4c3)c2o1 [OGHL250, N(C)(C)C(=O)c1cc(c(cc1)-c5oc2c(nccc2-c4cc3cnccc3cc4)c5)OC]
Export of Nluc reporter into the RBC compartment relative to DMSO [1]: did not significantly reduce export | 4-Hour Egress EC50 [2]: did not inhibit parasite egress

heparin
Invasion / early ring-stage development normalized to 0.1% DMSO [3]: almost complete invasion inhibition

CNS(=O)(=O)c1ccccc1Nc1nc(Nc2ccc(N3CCOCC3)cc2OC)ncc1Br [OGHL134, Brc1c(nc(nc1)Nc2c(cc(cc2)N3CCOCC3)OC)Nc4c(cccc4)S(=O)(=O)NC]
Invasion inhibition normalized to 0.1% DMSO [3]: < 50% | Invasion / early ring-stage development normalized to 0.1% DMSO [3]: borderline

COc1cc(OC)c(CCNC(=O)c2cn3cc(-c4cc(OCC(=O)O)ccc4OC)nc3s2)c(OC)c1 [OGHL239, s1c3n(cc1C(=O)NCCc2c(cc(cc2OC)OC)OC)cc(n3)-c4c(ccc(c4)OCC(=O)O)OC]
direct inhibition of Nluc activity in parasite lysates [4]: strongly inhibit Nluc activity

C[C@H]1CCC/C=C/[C@@H]2C[C@H](O)C[C@H]2[C@H](O)/C=C/C(=O)O1 [brefeldin A]
Export of Nluc reporter into the RBC compartment relative to DMSO [1]: significantly reduced export into the RBC compartment

CCN(CC)CCCC(C)Nc1ccnc2cc(Cl)ccc12 (stereo not shown) [chloroquine]
Invasion of purified merozoites relative to 0.1% DMSO (controls) [5]: had no effect on invasion

CN1CCC(c2cc(-c3ccncc3)c(-c3ccc(F)cc3)[nH]2)CC1 [Compound C1, 4-[2-(4-fluorphenyl)-5-(1-methylpiperidine-4-yl)-1H-pyrrol-3-yl]pyridine]
Invasion of purified merozoites relative to 0.1% DMSO (controls) [5]: directly inhibited merozoite invasion | Egress over a 4 h window, compared to 0.1% DMSO control normalized to 100% ([2]; OGHL compounds at 10× EC50 of growth): 38%

CN(C(=O)c1ccn2ncc(-c3ccc(C(N)=O)cc3)c2c1)c1ccc(C#N)cn1 [KDU731]
Export of Nluc reporter into the RBC compartment relative to DMSO [1]: reduced protein export into the RBC compartment

Nc1ccc(-c2ccc3ncc4ccc(=O)n(-c5cccc(C(F)(F)F)c5)c4c3c2)cn1 [torin 2]
Export of Nluc reporter into the RBC compartment relative to DMSO [1]: significantly reduced export into the RBC compartment

COc1ccc(CNc2nc(-c3ccc(C(=O)O)nc3)nc3sc4c(c23)CCCC4)cc1Cl [OGHL121, Clc1c(ccc(c1)CNc2nc(nc3sc4c(c32)CCCC4)-c5cnc(cc5)C(=O)O)OC]
Invasion inhibition normalized to 0.1% DMSO [3]: < 50% | Invasion / early ring-stage development normalized to 0.1% DMSO [3]: borderline

COc1ccc(-c2c(C)nn3c(N)c(C#N)cnc23)cc1OC [Compound M-797]
fold resistance of S743T parasites compared to parental Dd2 [6]: 2 fold | Export of Nluc reporter into the RBC compartment relative to DMSO [1]: significantly reduced export into the RBC compartment | 4-Hour Egress EC50 [2]: did not block egress

Cn1cc(-c2cnc3[nH]cc(-c4cn(Cc5cccc(F)c5F)nn4)c3c2)cn1 [OGHL169, Fc1c(cccc1Cn2nnc(c2)-c3c[nH]c4ncc(cc43)-c5cn(nc5)C)F]
Invasion inhibition normalized to 0.1% DMSO [3]: < 50% | Invasion / early ring-stage development normalized to 0.1% DMSO [3]: < 50%
